Screening results (PubChem BioAssay)
OX1R antag-1: OX1R (human) antagonism | O43613 | OX1R-expressing cells, FRET antagonist read-out | inhibition, % at 6.6 µM | hit rate 1.8% among 330,000; in the data active means inhibition mostly above about 38%, no sharp cut-off; inactive means mostly below about 40%;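 further: 0% = agonist challenge alone and 100% = reference antagonist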
Target sequence (O43613 whole entry, looked up): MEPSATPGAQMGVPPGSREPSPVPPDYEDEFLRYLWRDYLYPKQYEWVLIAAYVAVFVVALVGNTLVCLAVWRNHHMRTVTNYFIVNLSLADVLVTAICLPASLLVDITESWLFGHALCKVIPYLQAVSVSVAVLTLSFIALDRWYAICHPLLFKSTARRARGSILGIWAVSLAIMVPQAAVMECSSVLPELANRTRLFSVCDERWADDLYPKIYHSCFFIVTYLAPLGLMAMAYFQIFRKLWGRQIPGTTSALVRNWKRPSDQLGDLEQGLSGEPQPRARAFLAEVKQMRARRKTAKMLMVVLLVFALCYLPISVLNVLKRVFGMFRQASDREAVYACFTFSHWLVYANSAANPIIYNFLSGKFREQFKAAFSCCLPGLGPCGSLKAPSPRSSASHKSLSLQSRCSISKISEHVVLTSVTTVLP
TAAR1 antagonist: human TAAR1 antagonism; Q96RJ0; CHO RD-HGA16 TAAR1, Fluo-8 calcium fluorescence, antagonist; inhibition, % at 3 µM; hit rate 1.5% among 360,000; AID 624466;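 active means inhibition above a per-plate cutoff, the mean inhibition of test compounds on that plate plus 3 SD, cut at about 49% in these data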;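 further: 0% = DMSO plus EC80 beta-PEA response and 100% = DMSO alone without agonist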
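test system = CHO RD-HGA16 cells bearing hTAAR1 | replication = singlicate | controls = DMSO-only wells and EC80 β-PEA-stimulated wells | reagent = EC80 β-phenethylamine stimulus | read-out basis = percent inhibition of PEA-evoked calcium signal, max/basal emission ratio | schedule = seeding 17-24 h prior, 75-min 37 °C, 30-min RT dye loading | signal = kinetic Fluo-8 calcium fluorescence measurement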
CHO parental Ca: signal in parental CHO cells, OX1R antagonist counter-screen; inhibition, % at 5.6 µM; hit rate 0.63% among 330,000; parental CHO-K1, ATP-induced calcium, Fluo-8 fluorescence;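 active means inhibition above that plate's mean sample inhibition plus 3 SD, cut at about 26% in these data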;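 further: 0% = ATP-challenged DMSO wells and 100% = DMSO wells without ATP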
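material = parental CHO cells | also added = ATP as calcium-mobilizing challenge | dosing = single point at 5.6 µM | detection = intracellular calcium via Fluo-8 no-wash fluorescent dye | read-out = % inhibition | benchmarks = low control ATP plus DMSO, high control DMSO only | repeats = one well per compound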
TAAR1 agonist: human TAAR1 agonism; CHO RD-HGA16 TAAR1, Fluo-8 calcium fluorescence; vehicle wells 0%, saturating PEA agonist 100%; activation, % at 3 µM; hit rate 0.99% among 360,000; AID 624467;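 active means activation above the mean activation of all test compounds in the run plus 3 SD, cut at about 38% in these data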
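Signal – calcium-sensitive Fluo-8 signal, excitation 470-495, emission 515-575 nm · System – RD-HGA16 (CHO) cells co-expressing Gα16 and hTAAR1 · Incubation – 17-24 h seeding, 75 min 37 °C dye, 30 min RT · Compound dosing – 3 µM single concentration · Repeats – no replicates (n 1)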
OX1R antag-2: blocks the human orexin 1 receptor | AID 434989 | O43613 | CHO/OX1R cells, Fluo-8 calcium fluorescence, orexin A | hit rate 0.43% among 330,000 | inhibition, % at 5 µM;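 active means inhibition above its plate's threshold, mean inhibition of all tested compounds on the plate plus 3 SD, cut at about 37% in these data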;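 further: 0% = orexin A challenge wells and 100% = SB-334867-A antagonist wells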
GPR7 antagonist: human neuropeptides B/W receptor 1 antagonism. P48145. GPR7-expressing cells, fluorescence antagonist assay. inhibition, % at 4.4 µM. hit rate 1.1% among 290,000; in the data active means inhibition above about 16%, passing the limit was not always enough;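 further: cells stimulated with the agonist NPW; 0% = agonist with vehicle and 100% = vehicle without agonist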
Target sequence (P48145 whole entry, looked up): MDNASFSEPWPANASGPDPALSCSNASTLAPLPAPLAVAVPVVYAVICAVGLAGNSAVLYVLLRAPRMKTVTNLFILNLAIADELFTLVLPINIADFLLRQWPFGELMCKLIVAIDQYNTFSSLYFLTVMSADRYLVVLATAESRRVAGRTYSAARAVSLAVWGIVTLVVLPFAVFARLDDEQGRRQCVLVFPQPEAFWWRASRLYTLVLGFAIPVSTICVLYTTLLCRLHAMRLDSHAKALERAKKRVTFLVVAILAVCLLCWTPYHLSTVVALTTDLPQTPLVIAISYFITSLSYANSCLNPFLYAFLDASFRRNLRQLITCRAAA
TAAR1 ag conf: human TAAR1 agonism, confirmed. shares compounds with TAAR1 agonist. CHO RD-HGA16 TAAR1, Fluo-8 calcium fluorescence; scaled: DMSO 0%, maximal phenethylamine 100%. activation, % at 3 µM. hit rate 82% among 2,400;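 active means activation above a cutoff set at the run's mean compound activation plus 3 SD, cut at about 39% in these data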
Ga16 ag counter: nonselective agonism, TAAR1 counter-screen | shares compounds with TAAR1 agonist | CHO-Ga16 parental, Fluo-8 calcium fluorescence; normalized to maximal ATP response, DMSO zero | activation, % at 3 µM | hit rate 50% among 2,400;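 active means activation above the run cutoff, the mean activation over all tested wells plus 3 SD, cut at about 12% in these data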;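 further: 0% = DMSO wells and 100% = maximal ATP response on the peak over basal ratio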
TAAR1 desensitize: human TAAR1 agonist that also desensitizes the receptor. shares compounds with TAAR1 agonist. CHO RD-HGA16 hTAAR1, Fluo-8 calcium, beta-PEA response inhibition. inhibition, % at 3 µM. hit rate 46% among 2,400. AID 651951;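 active means inhibition above the run cutoff, the mean inhibition of all test compounds plus 3 SD, cut at about 49% in these data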;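 further: beta-PEA stimulus applied at its EC80; loss of beta-PEA calcium signal after compound pretreatment read as receptor desensitization; 0% = DMSO with beta-PEA at EC80 and 100% = DMSO alone without agonist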
Ga16 antag count: nonselective Ga16 antagonist in TAAR1 agonist counter-screen; shares compounds with TAAR1 agonist; CHO-Ga16 ATP-induced calcium, Fluo-8 fluorescence; inhibition, % at 3 µM; hit rate 39% among 2,400; AID 651952;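 active means inhibition above the plate's mean compound inhibition plus 3 SD, computed per plate, cut at about 22% in these data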;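 further: 0% = EC80 ATP with DMSO and 100% = DMSO wells without ATP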
The depositor's hits bear a star; . = not tested or not shown. In the library only some 4.6% were active in any assay of this set; here they are far more common.

SMILES | OX1R antag-1 | TAAR1 antagonist | CHO parental Ca | TAAR1 agonist | OX1R antag-2 | GPR7 antagonist | TAAR1 ag conf | Ga16 ag counter | TAAR1 desensitize | Ga16 antag count
COc1cccc(Nc2nc(C(N)C3CCCCC3)cs2)n1 (stereo not drawn) | . | 15.4 | . | 52.8* | . | . | 47.0* | 17.9* | 27.9 | 22.5*
COc1ccc(CC(N)c2csc(Nc3nncc4ccccc34)n2)cc1 (stereo not drawn) | . | 37.2 | . | 61.4* | . | . | 82.3* | 34.0* | 52.4* | 31.8*
CCC(C(=O)NCc1cccnc1)n1nc(C)n2c(cc3occc32)c1=O (stereo not drawn) | 7.8 | -21.8 | 0.8 | 6.2 | -1.0 | -16.3 | . | . | . | .
COc1cc2nc(Nc3ccc(F)cc3)nc(N)c2cc1OC | 1.4 | 33.0 | -9.7 | 58.6* | -21.2 | -11.1 | 54.0* | 4.1 | 40.5 | 14.5
Cc1cc(C)c(S(=O)(=O)NCCc2ccccc2)c(C)c1 | 22.5 | 0.2 | -13.2 | 46.4* | -8.8 | -10.9 | 52.3* | -0.1 | 28.8 | 13.4
O=C(Nc1ccncc1)Nc1ccc(Cl)cc1 | 4.2 | 50.4* | 14.1 | 65.5* | 13.1 | -4.0 | 90.8* | 17.2* | 83.6* | 21.2
Cc1cc2c(cc1C)-n1nnnc1C(N(C)CCc1ccccc1)C(=O)N2 (stereo not drawn) | . | 18.3 | . | 54.3* | . | . | 65.1* | 5.9 | 35.6 | 10.5
CC1(C)CC(N2CCN(Cc3ccccc3)CC2)=CC(=[N+]2CCCCC2)C1 | 5.5 | -11.8 | 14.3 | -0.7 | -10.0 | -7.8 | . | . | . | .
COc1ccc(NC(=O)Nc2nc(C(N)C3CCCCC3)cs2)cc1 (stereo not drawn) | . | 9.2 | . | 11.3 | . | . | . | . | . | .
COc1cccc(Nc2nc(C(N)c3ccccc3)cs2)n1 (stereo not drawn) | . | 24.9 | . | 67.5* | . | . | 65.6* | 11.5* | 40.6 | 19.9
N#Cc1ccc(OCCCN2CCC(C(O)(c3ccccc3)c3ccccc3)CC2)cc1 | . | 25.2 | . | 40.0* | . | . | 54.5* | 18.4* | 27.2 | 17.1
CCOc1ccc(CCNC(=O)COC(=O)COc2ccc(C#N)cc2)cc1OCC | 7.8 | -5.1 | -32.4 | 4.3 | -35.7 | . | . | . | . | .
CCN1CCSc2ccc(C(=O)NCc3cc(Br)ccc3OC)cc21 | 25.4 | -18.9 | -2.1 | 1.0 | -27.0 | -3.4 | . | . | . | .
COc1ccc(NC(=S)N2CCc3ccccc3C2)cc1 | 12.9 | 52.8* | -7.4 | 83.7* | -3.9 | -5.1 | 93.4* | 9.2 | 31.1 | -3.2
CN1CCc2c(c3ccccc3n2C)C1 | 4.6 | 13.9 | -0.9 | 54.9* | 1.9 | -2.7 | 81.2* | 0.0 | 36.6 | 5.6
CCCCSCc1nc2nc(Cl)c(Cl)nc2[nH]1 | . | -32.6 | . | 9.8 | . | . | . | . | . | .
OC(c1ccccc1)(c1ccccc1)C1CCN(CCCOc2ccc(C(F)(F)F)cc2)CC1 | . | 38.1 | . | 43.4* | . | . | 9.2 | 19.0* | 17.2 | 38.2*
Cc1cc(Cl)ccc1OCC(=O)NNC(=O)c1cccs1 | -3.1 | -12.0 | -20.7 | 0.5 | -16.4 | -13.2 | . | . | . | .
COc1ccccc1CNC(=O)CC1C(=O)NCCN1C1Cc2ccccc2C1 (stereo not drawn) | 30.5 | 19.2 | -24.5 | 69.6* | -20.0 | 3.3 | 72.4* | 5.2 | 2.7 | -1.5
COc1ccc(C(=O)NC2CC(C)(C)Cc3c2cnn3-c2ccccc2C)c(OC)c1OC (stereo not drawn) | 19.7 | -40.8 | -10.8 | -2.8 | -40.4 | -4.3 | . | . | . | .
COc1cccc(Nc2nc(C(C)N)cs2)n1 (stereo not drawn) | . | 76.9* | . | 84.7* | . | . | 94.2* | 0.5 | 79.3* | 6.0
CCCc1cnc(Nc2nc(C(N)Cc3ccc(OC)cc3)cs2)nc1 (stereo not drawn) | . | 16.0 | . | 48.1* | . | . | 47.0* | 18.1* | 10.3 | 12.7
Nc1ncnc2c1ncn2[C@@H]1O[C@H](C(=O)N2CCN(c3ccc(Cl)cn3)CC2)[C@@H](O)[C@H]1O | . | -10.2 | . | 0.2 | . | . | . | . | . | .
CSc1ncccc1C(=O)Nc1ccc2c(c1)OCCO2 | 13.4 | -14.0 | -7.9 | -0.4 | 2.4 | . | . | . | . | .
COc1ccccc1-c1cn(CC[C@@H]2CC[C@H](NC(=O)C3CCC3)[C@@H](CO)O2)nn1 | . | 0.6 | . | 0.1 | . | . | . | . | . | .
CN(c1cccc(NC(=O)Nc2cccc(Cl)c2)c1)S(C)(=O)=O | 98.2* | 19.4 | 73.4* | 42.6* | 71.7* | 10.4 | 36.8 | 9.2 | 31.6 | 29.0*
COc1ccc(NC(=O)C2CC(=O)NC(Nc3cccc(C)c3)=N2)cc1 (stereo not drawn) | 23.6 | 8.2 | -5.5 | 51.0* | -5.2 | -5.0 | 53.7* | 3.0 | 14.1 | 8.1
Cc1ccc(Nc2nc(N)nc(CN3CCc4ccccc4C3)n2)cc1 | 13.3 | 4.6 | -35.8 | 52.1* | -37.3 | -0.9 | 68.7* | -1.2 | -2.2 | 0.8
Cc1cc(NS(=O)(=O)c2ccc(Nc3nc(-c4sc(C)nc4C)cs3)cc2)no1 | . | . | . | . | . | 0.1 | . | . | . | .
